Source: ChEMBL document CHEMBL3272237, “Gliotoxin analogues as inhibitors of reverse transcriptase. 1. Effect of lipophilicity” (J Med Chem, 1978)

Tests used:
[1] = tested on: Moloney murine leukemia virus; test: Inhibition of Moloney murine leukemia virus reverse transcriptase using [3H-methyl]-dTTP as substrate after 120 mins; parameters: unit not given here
How it was run: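 Enzyme source was Moloney MLV from infected NIH-3T3 cells, gradient-purified, used as whole virus. Mix: 40 mM Tris-HCl pH 7.8, 50 mM NaCl, 2 mM MnCl2, 1.6 mM DTT, 0.0125% Triton X-100, 0.64 mM each dATP/dCTP/dGTP, [methyl-3H]dTTP. Compounds were tested at 4–400 μg/mL (Me2SO up to 4%). Incubation was 37 °C, sampled at 120 min for acid-precipitable counts, mean of three runs. I50 read from %-of-Me2SO-control plot.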

[2] = Lipophilicity of the compound by reversed-phase TLC analysis; format: physicochemical; conditions: RP-TLC on silylated silica plates impregnated with Dow-Corning 704 fluid
How it was run: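 Silica gel F-254 plates were silanized with 5% (CH3)2SiCl2 in toluene, then impregnated with 5% Dow-Corning 704 fluid in ether. Spots were 1 μL of 3 mg/mL CH2Cl2 solution. Plates were developed in acetone–water 3:1 saturated with the fluid and visualized with 2% aqueous AgNO3. Rm = log(1/Rf − 1), averaged over five determinations.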

[3] = Lipophilicity of the compound by reversed-phase HPLC analysis; conditions: ODS stationary phase, MeOH-H2O (2:1) mobile phase

| SMILES | log(I50×10^5) [1] | Rm [2] | log k' [3] |
| --- | --- | --- | --- |
| CC12SSC3(C(=O)N1c1ccccc1)N(C2=O)c1ccccc1C3(C)C (stereo unspecified) | 1.69 | 0.2892 | -0.1127 |
| CN1C(=O)C23SSC1(c1ccccc1)C(=O)N2c1ccccc1C3(C)C (stereo unspecified) | 0.978 | 0.3007 | -0.0527 |
| CC12SSC3(C(=O)N1Cc1ccccc1)N(C2=O)c1ccccc1C3(C)C (stereo unspecified) | 0.574 | 0.3514 | 0.0994 |

Second part, the compound after the results:

| log(I50×10^5) [1] | Rm [2] | log k' [3] | SMILES |
| --- | --- | --- | --- |
| 1.93 | 0.2769 | -0.1291 | CC(C)N1C(=O)C23SSC1(C)C(=O)N2c1ccccc1C3(C)C (stereo unspecified) |
| 1.06 | 0.2717 | -0.0817 | CCCN1C(=O)C23SSC1(C)C(=O)N2c1ccccc1C3(C)C (stereo unspecified) |
| 2.07 | 0.0132 | -1.067 | CN1CC(=O)N2c3ccccc3C(C)(C)C2(S)C1=O (stereo unspecified) |
| 1.89 | 0.1636 | -0.34 | CCN1C(=O)C23SSC1(C)C(=O)N2c1ccccc1C3(C)C (stereo unspecified) |
